# Test results reported in ChEMBL document CHEMBL3351903, “A potent HDAC inhibitor, 1-alaninechlamydocin, from a Tolypocladium sp. induces G2/M cell cycle arrest and apoptosis in MIA PaCa-2 cells” (J Nat Prod, 2014).
# Activity calls are given as the source filed them. The calls are words filed in the database; no cut-off is given here. Where a SMILES comes first, the peptide text is derived from it. [ ]: non-standard residue; d: D form. ξ: configuration not given here. Aoe(9ξ) = N[C@@H](CCCCCC(=O)C1CO1)C(=O)O; dPip = O=C(O)[C@H]1CCCCN1
# What was measured:
# MIA PaCa-2 [1] = assay: (§1) Antiproliferative activity against human MIAPaCa2 cells after 48 hrs by MTT assay; assay type: functional
# Summary of the method: (§2)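 Cells held in RPMI with 5% FetalClone III and penicillin/streptomycin (50 U/mL, 50 μg/mL); hTERT-HPNE also given 10 ng/mL recombinant human EGF; used within 3 months of thaw. 48 h compound exposure, DMSO ≤1% final, then MTT.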
# [2] = Half life in freshly prepared rat serum; assay type: ADME, cell-free
# [3] = Half life in rat whole blood; assay type: ADME, tissue-based
# MIA PaCa-2 [4] = assay: Induction of cell cycle arrest in human MIAPaCa2 cells assessed as accumulation at G1 phase at 20 nM after 20 hrs by propidium iodide staining based flow cytometry (reference value: 50.2%); assay type: functional
# Summary of the method: (§3)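 MIA PaCa-2 cells exposed 20 h to 8 or 20 nM, with vehicle-treated cells as comparison. Cells stained with propidium iodide and analysed by flow cytometry. Cell cycle phase distributions calculated by modelling software.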
# [5] = molecular target: Histone deacetylase (Homo sapiens) (UniProt Q13547+O15379+Q9UBN7+Q92769+Q9UQL6+Q8WUI4+Q9BY41+Q96DB2+P56524+Q9UKV0+Q969S8); assay: Inhibition of HDAC in human HeLa cell lysates after 30 mins by fluorescence based assay; assay type: protein assay
# Summary of the method: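 Fluorometric kit assay using HeLa cell lysate with 100 μM acetylated substrate in assay buffer. Compound added at 20-fold stock, 30 min at 30 °C. Developer then releases the fluorophore from deacetylated substrate; read at ex 355/em 460 nm. Triplicate wells normalized to signal without inhibitor; IC50 by nonlinear regression.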
# MIA PaCa-2 [6] = assay: Induction of cell cycle arrest in human MIAPaCa2 cells assessed as accumulation at S phase at 8 nM after 20 hrs by propidium iodide staining based flow cytometry (reference value: 30.6%); assay type: functional; summary of the method: as §3
# MIA PaCa-2 [7] = assay: Induction of PARP cleavage in human MIAPaCa2 cells at 20 nM after 20 hrs by SDS-PAGE and immunoblotting; assay type: functional, cell-based
# Summary of the method: (§4)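 MIA PaCa-2 cells treated 20 h with vehicle, 8 or 20 nM. Total cell lysates run on SDS-PAGE and immunoblotted with a PARP antibody recognizing full-length and cleaved forms. Detection by HRP-conjugated secondary antibody.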
# [8] = as §1; assay type: functional; conditions: MIA PaCa-2, 48 h; summary of the method: as §2
# [9] = Antiproliferative activity against human PANC1 cells after 48 hrs by MTT assay; assay type: functional; conditions: PANC-1, 48 h; for CC50: read-out: LC50 (the source's name); summary of the method: as §2
# MIA PaCa-2 [10] = assay: Antiproliferative activity against human MIAPaCa2 cells exposed to 25 nM compound incubated in human serum for 5 to 30 mins measured after 48 hrs by MTT assay; assay type: functional, cell-based
# Summary of the method: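 Compound DMSO stock mixed 1:10 with human type AB serum and held at room temperature for 5, 10, 15 or 30 min. Aliquots then added to 5000 MIA PaCa-2 cells per well, 25 nM final. Cells grown 48 h, then viability read by MTT.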
# [11] = Antiproliferative activity against hTERT expressing immortalized human HPNE cells after 48 hrs by MTT assay; assay type: functional; conditions: for CC50: read-out: LC50 (the source's name); summary of the method: as §2
# MIA PaCa-2 [12] = assay: Induction of PARP cleavage in human MIAPaCa2 cells at 8 nM after 20 hrs by SDS-PAGE and immunoblotting; assay type: functional, cell-based; summary of the method: as §4
compound,measurement,setting,value
O=C(CCCCC[C@@H]1NC(=O)[C@H]2CCCCN2C(=O)[C@H](Cc2ccccc2)NC(=O)[C@H](Cc2ccccc2)NC1=O)C1CO1 (some centres undefined) (cyclo(FF[dPip][Aoe(9ξ)])),growth inhibition (GI),MIA PaCa-2 [1],Active
CCC(=O)CCCCC[C@@H]1NC(=O)[C@H]2CCCCN2C(=O)[C@H]([C@@H](C)CC)NC(=O)[C@H](Cc2cn(OC)c3ccccc23)NC1=O,growth inhibition (GI),MIA PaCa-2 [1],Active
CC1(C)NC(=O)[C@H](CCCCCC(=O)[C@H]2CO2)NC(=O)[C@H]2CCCN2C(=O)[C@H](Cc2ccccc2)NC1=O [CHLAMYDOCIN],half-life,[2],8.7 min
same,half-life,[3],0.68 to 3.6 min
C[C@@H]1NC(=O)[C@H](CCCCCC(=O)[C@@H]2CO2)NC(=O)[C@H]2CCCN2C(=O)[C@H](Cc2ccccc2)NC1=O,Activity,MIA PaCa-2 [4],19.6%
same,inhibition,[5],Dose-dependent effect
same,Activity,MIA PaCa-2 [6],34.6%
same,Activity,MIA PaCa-2 [7],Active
same,TGI,[8],0.0088 µM
same,TGI,[9],0.05 µM
same,CC50,[9],> 10 µM
same,inhibition,MIA PaCa-2 [10],Active
same,TGI,[11],0.66 µM
same,CC50,[11],> 10 µM
same,Activity,MIA PaCa-2 [12],Active
O=C(CCCCCCC(=O)Nc1ccccc1)NO [VORINOSTAT],CC50,[8]; read-out: LC50 (the source's name),4.85 µM
same,CC50,[9],> 10 µM
same,TGI,[11],> 10 µM
same,CC50,[11],> 10 µM
